The nature of data set [1]: Therapeutic index, ratio of ED50 for induction of catalepsy in po dosed mouse to ED50 for antipsychotic activity in po dosed mouse assessed as reduction in MK-801-induced hyperlocomotor activity. In kind it is toxicity, organism-based. Particulars: in vivo, read-out: Ratio ED50. The essentials: (§1)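 Therapeutic index is the catalepsy ED50 divided by the efficacy ED50 from the apomorphine climbing or MK-801 hyperactivity model. All were oral dosing in mice, vehicle 30% PEG 400.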

A short description of data set [2]: […] in rat at 3 mg/kg, iv. In kind it is ADME, organism-based. The settings on record: in vivo. The essentials: (§2)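 Male rats, n = 6 per group, given a single intravenous dose of 3 mg/kg. PK parameters taken from serum concentration–time profiles: t1/2, AUC0-t, AUC0-∞, clearance.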
Data set [3] is described as follows: Induction of catalepsy in po dosed mouse by vertical grid and elevated bar test. In kind it is organism-based. The settings on record: in vivo. The essentials:
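Mouse catalepsy scored by vertical grid and elevated bar tests. Oral doses of 1, 5, 15, 45 and 100 mg/kg in 30% PEG 400. ED50 reported with 95% confidence limits.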

A short description of data set [4]: Half life in rat at 3 mg/kg, iv. In kind it is ADME, organism-based. Particulars: in vivo. The essentials:
as §2

Data set [5] is described as follows: Half life in rat at 10 mg/kg, po. In kind it is ADME, organism-based. The settings on record: in vivo. The essentials: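 Male rats, n = 6 per group, given a single oral dose of 10 mg/kg. PK parameters taken from serum concentration–time profiles: Cmax, Tmax, t1/2, AUC0-t, AUC0-∞, CL/F, F%.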
Data set [6] has as its target T1, Adrenergic receptor alpha-1 (Homo sapiens, UniProt P35348+P25100+P35368).
T1 sequence (P35348 whole entry): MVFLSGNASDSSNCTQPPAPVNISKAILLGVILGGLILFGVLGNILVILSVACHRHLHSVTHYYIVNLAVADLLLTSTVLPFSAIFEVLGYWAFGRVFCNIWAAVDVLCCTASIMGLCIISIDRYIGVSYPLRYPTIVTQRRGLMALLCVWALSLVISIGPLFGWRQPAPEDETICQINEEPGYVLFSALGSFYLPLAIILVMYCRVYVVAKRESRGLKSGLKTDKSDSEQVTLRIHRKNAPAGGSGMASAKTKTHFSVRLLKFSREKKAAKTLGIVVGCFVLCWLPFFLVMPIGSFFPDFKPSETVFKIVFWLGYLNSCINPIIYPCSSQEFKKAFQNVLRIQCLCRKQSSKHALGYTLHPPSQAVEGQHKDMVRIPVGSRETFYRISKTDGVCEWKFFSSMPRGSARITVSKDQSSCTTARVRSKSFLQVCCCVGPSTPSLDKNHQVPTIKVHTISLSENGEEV
T1 sequence (P25100 whole entry): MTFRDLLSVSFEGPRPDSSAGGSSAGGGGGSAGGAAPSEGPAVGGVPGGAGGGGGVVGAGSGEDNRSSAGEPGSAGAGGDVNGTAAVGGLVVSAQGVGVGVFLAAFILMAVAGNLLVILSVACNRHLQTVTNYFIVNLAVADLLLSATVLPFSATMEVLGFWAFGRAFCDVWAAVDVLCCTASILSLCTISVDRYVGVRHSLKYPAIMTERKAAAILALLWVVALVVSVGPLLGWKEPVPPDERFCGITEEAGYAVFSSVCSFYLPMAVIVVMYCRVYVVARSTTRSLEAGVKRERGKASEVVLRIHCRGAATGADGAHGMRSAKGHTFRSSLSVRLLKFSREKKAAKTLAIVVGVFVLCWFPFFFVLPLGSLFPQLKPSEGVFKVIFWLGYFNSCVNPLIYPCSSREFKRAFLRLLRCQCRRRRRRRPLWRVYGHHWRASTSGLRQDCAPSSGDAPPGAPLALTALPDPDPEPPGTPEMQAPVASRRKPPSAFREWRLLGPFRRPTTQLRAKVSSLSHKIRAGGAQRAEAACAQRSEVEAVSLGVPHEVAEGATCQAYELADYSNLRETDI
T1 sequence (P35368 whole entry): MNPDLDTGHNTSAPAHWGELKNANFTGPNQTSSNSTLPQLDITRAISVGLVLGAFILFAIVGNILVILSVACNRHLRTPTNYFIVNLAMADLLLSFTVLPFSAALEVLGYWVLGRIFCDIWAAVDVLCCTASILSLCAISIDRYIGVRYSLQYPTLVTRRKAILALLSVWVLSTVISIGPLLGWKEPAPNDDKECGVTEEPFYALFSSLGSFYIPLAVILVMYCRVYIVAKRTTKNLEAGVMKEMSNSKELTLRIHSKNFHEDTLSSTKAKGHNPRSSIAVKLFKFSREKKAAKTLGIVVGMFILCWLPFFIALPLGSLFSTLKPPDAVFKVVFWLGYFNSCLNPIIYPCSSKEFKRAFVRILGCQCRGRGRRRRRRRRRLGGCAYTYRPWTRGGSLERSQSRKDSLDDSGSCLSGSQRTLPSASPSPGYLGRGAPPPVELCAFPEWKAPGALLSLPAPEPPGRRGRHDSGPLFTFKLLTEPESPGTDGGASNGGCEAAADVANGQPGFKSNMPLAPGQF
Kind of data set: Binding affinity to alpha1 adrenergic receptor (unknown origin). In kind it is protein assay.

A further data set has as its system Rattus norvegicus. Description: Memory enhancement effect in rat assessed as increase in total exploratory time for novel objects at 0.1 to 0.3 mg/kg, po administered 1 hr prior to acquisition trial and measured after 24 hrs by novel object recognition test. In kind it is functional, organism-based. The settings on record: dose mg/kg 0.1-0.3, time 25.0 hrs.
Data set [7] in a line: Therapeutic index, ratio of ED50 for induction of catalepsy in po dosed mouse to ED50 for antipsychotic activity in po dosed mouse assessed as suppression of apomorphine-induced climbing. In kind it is toxicity, organism-based. Particulars: in vivo, read-out: Ratio ED50. The method, boiled down:
as §1

Active and inactive are the calls of the source. The rule behind the calls is not given here.

In the case of `CC(=O)Nc1ccc(OCCCN2CCC(c3noc4cc(F)ccc34)CC2)cc1`, the selectivity ratio in data set [1] is 133; in data set [7], 90. Also, the CL/F (usually clearance divided by bioavailability, as obtained after extravascular dosing) in data set [2] came out at 3.22 mL/h. Moreover, the ED50 (usually the dose that gives a 50% effect, or the effect in half of the subjects) in data set [3] was found to be 25.2 mg/kg. Moreover, the half-life (in general, how long it takes for the measured level to halve) in data set [4] is 3.68 h; in data set [5] it was 3.34 h. The Ki – broadly, a dissociation constant, usually derived from enzyme kinetics or from competition with a known ligand – in data set [6] amounted to 3.296 µM. Further, the result in the data set with Rattus norvegicus was Active.

Source of the values: ChEMBL document CHEMBL4725387, “Synthesis and pharmacological evaluation of piperidine (piperazine)-amide substituted derivatives as multi-target antipsychotics” (Bioorg Med Chem Lett, 2020).
